For one data set, the system named is SF-268. In words: Growth inhibition of human SF268 cells after 48 hrs by sulforhodamine B assay. In kind it is functional. The following applies: SF-268, 48 h. The method, boiled down: (§1)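 NCI sulforhodamine B assay. Cells were seeded in 5% FBS/RPMI-1640 and incubated 24 h. Serial compound dilutions were then added for 48 h. Cells were fixed with trichloroacetic acid, stained with SRB and read by microplate reader. GI50 is the concentration giving 50% reduction in net protein increase, calculated from optical density data.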

Data set [1] has as its system HUVEC. In words: Antiangiogenic activity in HUVEC assessed as cell growth at 0.00001 ug/ml after 24 hrs by sulforhodamine B assay relative to control. Type of data set: functional. The following applies: Homo sapiens, read-out: Activity.
Data set [2] deals with HUVEC. In words: Antiangiogenic activity in HUVEC assessed as cell growth at 0.001 ug/ml after 24 hrs by sulforhodamine B assay relative to control. In kind it is functional, Homo sapiens. As to conditions: Homo sapiens, HUVEC, 24 h; read-out: Activity.
In the next data set the test system is BXPC-3. In words: Growth inhibition of human BxPC3 cells after 48 hrs by sulforhodamine B assay. As to conditions: BXPC-3, 48 h. In kind it is functional. The method, boiled down:
as §1

Data set [3] concerns HUVEC. The data set is described as follows: Antiangiogenic activity in HUVEC assessed as reduction of cord length at 0.001 ug/ml after 24 hrs by matrigel assay relative to control. Type of data set: functional, Homo sapiens. Further details: scale not given: the % may be the effect or the level left. The gist of the method:
(§2)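 Commercial HUVECs grown in EGM-2 were seeded at 2 × 10⁵ cells/mL onto Matrigel, which had been polymerized 15 min at rt and then 30 min at 37 °C, per NCI DTP protocol. Compound was added and cells were incubated 24 h, then imaged by inverted microscopy. Cord length and junction number were scored against untreated control on a scale from − (none) to +++ (same as control), with ++ = 50% of control.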

For data set [4], the system named is HUVEC. In words: Antiangiogenic activity in HUVEC assessed as cell growth at 0.01 ug/ml after 24 hrs by sulforhodamine B assay relative to control. In kind it is functional, Homo sapiens.
Data set [5] has as its system HUVEC. The data set is described as follows: Antiangiogenic activity in HUVEC assessed as cell growth at 0.0001 ug/ml after 24 hrs by sulforhodamine B assay relative to control. In kind it is functional, Homo sapiens.
The next data set has as its system DU-145. The data set is described as follows: Growth inhibition of human DU145 cells after 48 hrs by sulforhodamine B assay. In kind it is functional. The following applies: DU-145, 48 h. The method, boiled down: as §1
A short description of data set [6]: Growth inhibition of human KAT4 cells after 48 hrs by sulforhodamine B assay. In kind it is functional. As to conditions: KAT-4, 48 h.
For data set [7], the system named is HUVEC. In words: Antiangiogenic activity in HUVEC assessed as reduction of number of junctions at 0.001 ug/ml after 24 hrs by matrigel assay relative to control. Type of data set: functional, Homo sapiens. Further details: scale not given: the % may be the effect or the level left. The gist of the method: as §2
A short description of data set [8]: Solubility of the compound in water. The following applies: buffer. In kind it is physicochemical. The method, boiled down:
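Solubility expressed as amount dissolving in 1 mL H₂O at 25 °C.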

The next data set deals with MCF7. The data set is described as follows: Growth inhibition of human MCF7 cells after 48 hrs by sulforhodamine B assay. In kind it is functional. The following applies: MCF7, 48 h. The method, boiled down:
as §1

In the next data set the test system is SW-1736. In words: Growth inhibition of human SW1736 cells after 48 hrs by sulforhodamine B assay. In kind it is functional. The following applies: SW-1736, 48 h.
The next data set deals with NCI-H460. The data set is described as follows: Growth inhibition of human NCI-H460 cells after 48 hrs by sulforhodamine B assay. In kind it is functional. The following applies: NCI-H460, 48 h. The gist of the method: as §1
The subject of another data set is KM-20L2. The data set is described as follows: Growth inhibition of human KM20L2 cells after 48 hrs by sulforhodamine B assay. Type of data set: functional. The following applies: KM-20L2, 48 h. The method, boiled down: as §1
Data set [9] deals with HUVEC. The data set is described as follows: Antiangiogenic activity in HUVEC assessed as cell growth inhibition after 48 hrs by sulforhodamine B assay. In kind it is functional, cell-based. As to conditions: Homo sapiens. The gist of the method: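 HUVECs were grown in EGM-2 medium and tested with the standard SRB growth assay following NCI Developmental Therapeutics Program Matrigel antiangiogenesis protocols. IC50 (concentration causing 50% inhibition) was calculated from plotted data.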

For another data set, the system named is P388. The data set is described as follows: Growth inhibition of mouse P388 cells after 48 hrs by Z1 Beckman/Coulter particle counter analysis. As to conditions: P388, 48 h, read-out: ED50 (the source's name). In kind it is functional. The gist of the method:
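Mouse P388 leukemia cells were incubated 24 h in 10% horse serum/Fisher medium, then exposed 48 h to serial compound dilutions. ED50 was calculated from cell counts on a Coulter Z1 particle counter.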

The subject of a further data set is Neisseria gonorrhoeae. The data set is described as follows: Antibacterial activity against Neisseria gonorrhoeae ATCC 49226 by broth microdilution method. In kind it is functional. The gist of the method:
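Broth microdilution followed NCCLS standard methods. Compounds were reconstituted in sterile DMSO and diluted in the appropriate medium immediately before testing. MIC was taken as the lowest concentration giving no visible growth (optically clear). Assays were repeated on separate days.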

The structures appear in SMILES notation. Values after ≈ are worked out from the molar mass of the structure shown.

Turning to `COc1ccc(/C=C\c2cc(I)c(OC)c(OC)c2)cc1OP(=O)([O-])[O-].[K+].[K+]`, the GI50 is 0.0057 µg/mL in the data set with SF-268; 0.381 µg/mL in the data set with BXPC-3; 0.0038 µg/mL in the data set with DU-145; 0.37 µg/mL in data set [6]; 0.0064 µg/mL with MCF7; over 10 µg/mL with SW-1736. Further, the GI50 in the data set with NCI-H460 worked out at 0.0043 µg/mL; with KM-20L2, 0.41 µg/mL. Further, the growth at 10 pg/mL in the data set with HUVEC [1] came out at 95%. Also, the growth at 0.001 µg/mL in the data set on HUVEC [2] is 10%. For the same compound, the Activity in the data set with HUVEC [3] is recorded as 50%; in the data set with HUVEC [4], 1%; in the data set with HUVEC [5], 77%; in the data set on HUVEC [7] it was 75%. In data set [8], the solubility is 14 mg/mL. Besides, the IC50 in the data set on HUVEC [9] was 0.00025 µg/mL. In addition, in the data set with P388, the EC50 was 0.0021 µg/mL.
For `C1COCCN1.C1COCCN1.COc1ccc(/C=C\c2cc(I)c(OC)c(OC)c2)cc1OP(=O)(O)O`, the GI50 worked out at 0.0037 µg/mL in the data set with SF-268; 0.21 µg/mL in the data set with BXPC-3; 0.0026 µg/mL in the data set with DU-145; 0.0047 µg/mL with MCF7; 0.0036 µg/mL in the data set with NCI-H460; 0.24 µg/mL in the data set with KM-20L2. In addition, in the data set with Neisseria gonorrhoeae, the MIC was determined as 16 µg/mL. Further, the EC50 in the data set with P388 is 0.0032 µg/mL.
As for `COc1ccc(/C=C\c2cc(I)c(OC)c(I)c2)cc1OP(=O)(O)O.OCN(CO)CO.OCN(CO)CO`, the GI50 in the data set with SF-268 turned out to be 0.04 µg/mL; in the data set on BXPC-3 it was 0.33 µg/mL; with DU-145, 0.021 µg/mL; in the data set on MCF7, 0.047 µg/mL; in the data set with NCI-H460, 0.025 µg/mL; in the data set with KM-20L2, 0.94 µg/mL. Moreover, in the data set on Neisseria gonorrhoeae, the MIC is under 0.5 µg/mL. Also, the EC50 in the data set on P388 is 0.026 µg/mL.
As for `C1CCNCC1.C1CCNCC1.COc1ccc(/C=C\c2cc(I)c(OC)c(I)c2)cc1OP(=O)(O)O`, the GI50 in the data set on SF-268 was 0.041 µg/mL; in the data set on BXPC-3, 0.33 µg/mL; in the data set on DU-145 it was 0.025 µg/mL; in the data set on MCF7, 0.07 µg/mL; in the data set with NCI-H460 it was 0.025 µg/mL; in the data set on KM-20L2, over 1 µg/mL. Also, the MIC with Neisseria gonorrhoeae is under 0.5 µg/mL. In addition, in the data set on P388, the EC50 worked out at 0.011 µg/mL.
Turning to `COc1ccc(/C=C/c2cc(I)c(OC)c(I)c2)cc1O`, the GI50 in the data set on SF-268 was 3.3 µg/mL (≈ 6.49 µM); with BXPC-3, 3 µg/mL (≈ 5.9 µM); in the data set on DU-145, 5.8 µg/mL (≈ 11.4 µM); with MCF7, 0.94 µg/mL (≈ 1.85 µM); in the data set with NCI-H460, 3.4 µg/mL (≈ 6.69 µM); in the data set with KM-20L2 it was over 10 µg/mL. Also, in the data set with P388, the EC50 is over 10 µg/mL.
`COc1ccc(/C=C\c2cc(O)c(OC)c(OC)c2)cc1O`: the GI50 worked out at 0.0083 µg/mL (≈ 0.0275 µM) in the data set with SF-268; 2.3 µg/mL (≈ 7.61 µM) in the data set with BXPC-3; 0.0043 µg/mL (≈ 0.0142 µM) with DU-145; 0.49 µg/mL (≈ 1.62 µM) in the data set with MCF7; 0.19 µg/mL (≈ 0.628 µM) in the data set on NCI-H460; 1.2 µg/mL (≈ 3.97 µM) in the data set on KM-20L2. In the data set with P388, the EC50 came to 0.26 µg/mL (≈ 0.86 µM).
For `COC(=O)CN.COC(=O)CN.COc1ccc(/C=C\c2cc(I)c(OC)c(I)c2)cc1OP(=O)(O)O`, the GI50 in the data set on SF-268 was 0.054 µg/mL; in the data set with BXPC-3 it was 0.36 µg/mL; with DU-145, 0.023 µg/mL; in the data set with MCF7 it was 0.1 µg/mL; in the data set with NCI-H460 it was 0.03 µg/mL; in the data set on KM-20L2, over 1 µg/mL. Besides, the MIC against Neisseria gonorrhoeae was under 0.5 µg/mL. In the data set on P388, the EC50 is 0.011 µg/mL.
Turning to `C1COCCN1.C1COCCN1.COc1ccc(/C=C\c2cc(I)c(OC)c(I)c2)cc1OP(=O)(O)O`, the GI50 with SF-268 was 0.054 µg/mL; in the data set with BXPC-3 it was 0.35 µg/mL; in the data set with DU-145, 0.028 µg/mL; in the data set with MCF7, 0.066 µg/mL; in the data set with NCI-H460, 0.033 µg/mL; with KM-20L2, over 1 µg/mL. The same compound gave an MIC against Neisseria gonorrhoeae of under 0.5 µg/mL. Further, the EC50 with P388 was determined as 0.014 µg/mL.
Consider `COc1ccc(/C=C\c2cc(I)c(OC)c(OC)c2)cc1OP(=O)(O)O.OCN(CO)CO.OCN(CO)CO`, for which the GI50 in the data set on SF-268 was 0.0043 µg/mL; in the data set with BXPC-3, 0.37 µg/mL; with DU-145 it was 0.0047 µg/mL; in the data set with MCF7, 0.0048 µg/mL; with NCI-H460, 0.004 µg/mL; in the data set on KM-20L2 it was 0.4 µg/mL. The MIC against Neisseria gonorrhoeae amounted to 32 µg/mL. Moreover, the EC50 in the data set on P388 was 0.0029 µg/mL.

The record behind these values is ChEMBL document CHEMBL2021780, “Antineoplastic agents. 548. Synthesis of iodo- and diiodocombstatin phosphate prodrugs” (J Nat Prod, 2012).
